Data on 22 compounds can be found in ChEMBL document CHEMBL2346537, “Phenylimino-2H-chromen-3-carboxamide derivatives as novel small molecule inhibitors of β-secretase (BACE1)” (Bioorg Med Chem, 2013).

By IC50 is commonly meant the concentration that inhibits the measured activity by half. A lower IC50 goes with higher potency. As a reminder, the inhibition is the change of the read-out against control, counted positive when it falls.

Data set [1] concerns the target Beta-secretase 1 (Homo sapiens, UniProt P56817). Kind of data set: Inhibition of BACE1 (unknown origin) expressed in baculovirus expression system using Rh-EVNLDAEFK-Quencher as substrate after 90 mins by FRET assay.
The nature of data set [2]: Cytotoxicity against mouse Neuro2a cells expressing APP Swedish mutant assessed as cell viability at 5 uM after 24 hrs by MTT assay relative to control. Type of data set: cell-based, N2a. The following applies: read-out: Activity. In short, it runs like this:
(§1)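 N2a-APPswe cells seeded at 2 × 10⁵ cells/ml (8 × 10⁴/well), grown overnight at 37 °C, then dosed as in the Aβ assay (DMSO diluted in medium, final DMSO under 0.5%). MTT 0.5 mg/ml added for 4 h at 37 °C, formazan dissolved in DMSO, read at 570 nm with 655 nm background. Viability given as percent of untreated control. Average of 3–4 experiments ± SEM.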

Data set [3] can be described thus: Cytotoxicity against mouse Neuro2a cells expressing APP Swedish mutant assessed as cell viability at 10 uM after 24 hrs by MTT assay relative to control. Type of data set: cell-based, N2a. Particulars: read-out: Activity. In short, it runs like this: as §1
Background: Tetrazolium assays rely on reduction of a dye to a coloured formazan, in cell work by metabolically active cells.

Data set [4] deals with Beta-secretase 1 (Mus musculus) (UniProt P56818). The data set is described as follows: Inhibition of BACE1 in mouse Neuro2a cells expressing APP Swedish mutant assessed as inhibition of amyloid beta (1 to 40) production at 5 uM after 24 hrs by sandwich ELISA relative to control. The data set is classed as cell-based. In short, it runs like this:
(§2)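 N2a-APPswe cells seeded at 2 × 10⁵ cells/ml and incubated overnight at 37 °C. Medium replaced, compound in growth medium added (DMSO under 0.5%), incubated 24 h. Conditioned medium collected with 0.1 mM PMSF. Human Aβ1–40 measured by colorimetric sandwich ELISA at 450 nm. Percent inhibition relative to untreated cells, 2–3 experiments ± SEM.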
For orientation: In an ELISA, binding on a coated surface is turned into a signal by an enzyme label.

Data set [5] shares this target. The data set is described as follows: Inhibition of BACE1 in mouse Neuro2a cells expressing APP Swedish mutant assessed as inhibition of amyloid beta (1 to 40) production at 10 uM after 24 hrs by sandwich ELISA relative to control. The data set is classed as cell-based. The method, boiled down: as §2

Chain of Beta-secretase 1 (P56817 whole entry): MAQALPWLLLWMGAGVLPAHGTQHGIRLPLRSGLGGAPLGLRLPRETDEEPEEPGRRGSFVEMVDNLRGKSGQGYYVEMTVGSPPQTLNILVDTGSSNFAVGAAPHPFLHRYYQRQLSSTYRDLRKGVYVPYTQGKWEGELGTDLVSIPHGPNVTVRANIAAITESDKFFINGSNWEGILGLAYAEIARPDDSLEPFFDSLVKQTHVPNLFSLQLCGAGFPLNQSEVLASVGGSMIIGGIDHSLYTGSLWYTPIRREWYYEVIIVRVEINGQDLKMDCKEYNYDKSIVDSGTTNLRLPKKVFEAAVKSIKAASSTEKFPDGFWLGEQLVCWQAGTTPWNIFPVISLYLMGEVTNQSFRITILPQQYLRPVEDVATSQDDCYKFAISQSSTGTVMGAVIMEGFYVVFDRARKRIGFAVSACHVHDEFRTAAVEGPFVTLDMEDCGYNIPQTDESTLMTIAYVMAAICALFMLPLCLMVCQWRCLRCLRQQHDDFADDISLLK
Chain of Beta-secretase 1 (Mus musculus) (P56818 whole entry): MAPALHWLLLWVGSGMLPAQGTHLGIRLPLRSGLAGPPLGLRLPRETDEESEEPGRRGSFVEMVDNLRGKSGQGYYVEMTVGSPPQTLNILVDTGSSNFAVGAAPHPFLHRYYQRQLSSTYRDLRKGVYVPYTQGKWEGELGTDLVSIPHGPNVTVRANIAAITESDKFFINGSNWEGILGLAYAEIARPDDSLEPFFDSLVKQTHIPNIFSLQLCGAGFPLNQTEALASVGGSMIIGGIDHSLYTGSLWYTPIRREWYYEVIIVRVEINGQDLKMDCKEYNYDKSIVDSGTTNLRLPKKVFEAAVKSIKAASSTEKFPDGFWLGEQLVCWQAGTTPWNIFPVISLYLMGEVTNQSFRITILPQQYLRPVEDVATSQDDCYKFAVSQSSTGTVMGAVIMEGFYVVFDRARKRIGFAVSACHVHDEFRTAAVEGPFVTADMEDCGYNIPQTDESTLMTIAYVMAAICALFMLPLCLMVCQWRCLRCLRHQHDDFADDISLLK

In data set [1], `COc1cccc2cc(C(=O)Nc3cc(Br)ccc3N3CCN(Cc4ccccc4)CC3)/c(=N/c3ccccc3)oc12` registered an IC50 greater than 10000 nM.

On to `CC(C)C[C@H](NC(=O)[C@H](CC(N)=O)NC(=O)[C@@H](NC(=O)[C@@H](N)CCC(=O)O)C(C)C)[C@@H](O)CC(C)C(=O)N[C@@H](C)C(=O)N[C@@H](CCC(=O)O)C(=O)N[C@@H](Cc1ccccc1)C(=O)O` (single isomer, unassigned), for which the viability at 24 h, 5 µM in data set [2] was less than 70%. Besides, the viability at 24 h, 10 µM in data set [3] is less than 70%.

The compound `O=C(Nc1cc(Br)ccc1N1CCN(C(=O)c2cccs2)CC1)c1cc2ccccc2o/c1=N\c1ccccc1` came in with a half-maximal inhibitory concentration (IC50) in data set [1] of 3550 nM.

Regarding `O=C(Nc1cc(Br)ccc1N1CCN(C(=O)c2cccc([N+](=O)[O-])c2)CC1)c1cc2ccccc2o/c1=N\c1ccccc1`, the IC50 in data set [1] stood at 26400 nM.

With `O=C(Nc1cc(Br)ccc1N1CCN(C(=O)c2ccco2)CC1)c1cc2ccccc2o/c1=N\c1ccccc1`, the viability at 24 h, 5 µM in data set [2] came out at 93%. Moreover, in data set [3], the viability at 24 h, 10 µM came to 95.4%. Also, the inhibition was found to be 53.1% in data set [4] and 65.8% in data set [5]. In addition, half-maximal inhibition in data set [1] (IC50) was put at 741 nM.

In data set [1], `CC(C)(C)OC(=O)N1CCN(c2ccc(Br)cc2NC(=O)c2cc3ccccc3o/c2=N\c2ccccc2)CC1` gave an IC50 of 9810 nM.

`COc1cccc2cc(C(=O)Nc3cc(Br)ccc3N3CCN(Cc4ccccc4)CC3)c(=N)oc12` returned an IC50 in data set [1] greater than 10000 nM.

Regarding `O=C(Nc1cc(Br)ccc1N1CCN(CCCCN2C(=O)c3ccccc3C2=O)CC1)c1cc2ccccc2o/c1=N\c1ccccc1`, the IC50 in data set [1] is 854 nM.

Take `N#CCCCN1CCN(c2ccc(Br)cc2NC(=O)c2cc3ccccc3o/c2=N\c2ccccc2)CC1`: the IC50 in data set [1] was greater than 10000 nM.

`COc1ccccc1C(=O)N1CCN(c2ccc(Br)cc2NC(=O)c2cc3ccccc3o/c2=N\c2ccccc2)CC1` had a half-maximal inhibitory concentration (IC50) in data set [1] of 25700 nM.

In the case of `O=C(Nc1cc(Br)ccc1N1CCN(CCO)CC1)c1cc2ccccc2o/c1=N\c1ccccc1`, the viability at 24 h, 5 µM in data set [2] was 105%. Besides, in data set [3], the viability at 24 h, 10 µM came out at 101%. In addition, the inhibition in data set [4] was determined as 41.3%; in data set [5], 48.2%. In data set [1], this compound returned a half-inhibitory concentration (IC50) of 849 nM.

As to `O=C(Nc1cc(Br)ccc1N1CCN(CCCN2C(=O)c3ccccc3C2=O)CC1)c1cc2ccccc2o/c1=N\c1ccccc1`, in data set [2], the viability at 24 h, 5 µM amounted to 101%. In addition, in data set [4], the inhibition stood at 44.3%. The compound further had an IC50 in data set [1] of 326 nM.

With `O=C(Nc1cc(Br)ccc1N1CCN(Cc2ccccc2)CC1)c1cc2ccccc2o/c1=N\c1ccccc1`, the viability at 24 h, 5 µM in data set [2] came to 102%. In addition, the viability at 24 h, 10 µM in data set [3] worked out at 95%. The inhibition in data set [4] is 60.9%; in data set [5], 64.7%. The compound also had an IC50 in data set [1] of 503 nM.

In turn, `O=C(Nc1cc(Br)ccc1N1CCNCC1)c1cc2ccccc2o/c1=N\c1ccccc1` returned a half-maximal inhibitory concentration (IC50) in data set [1] of 9270 nM.

In data set [1], `CC(C)(C)OC(=O)N1CCN(c2ccc(Br)cc2NC(=O)c2cc3ccccc3oc2=N)CC1` showed an IC50 greater than 10000 nM.

In turn, `COc1ccc(C(=O)N2CCN(c3ccc(Br)cc3NC(=O)c3cc4ccccc4o/c3=N\c3ccccc3)CC2)cc1` registered an IC50 in data set [1] greater than 10000 nM.

Take `N#Cc1cccc(CN2CCN(c3ccc(Br)cc3NC(=O)c3cc4ccccc4o/c3=N\c3ccccc3)CC2)c1`: the viability at 24 h, 5 µM in data set [2] is 91.2%. The viability at 24 h, 10 µM in data set [3] came to 88.7%. In addition, the inhibition in data set [5] turned out to be 51.8%. The same compound came in with an IC50 in data set [1] of 119 nM.

Consider `O=C(Nc1cc(Br)ccc1N1CCN(CCc2cc3ccccc3[nH]2)CC1)c1cc2ccccc2o/c1=N\c1ccccc1`, for which the viability at 24 h, 5 µM in data set [2] is 105%. For the same compound, the viability at 24 h, 10 µM in data set [3] came out at 111%. The values for the inhibition in data set [4] and in data set [5] were 37.8% and 57.6%, respectively. The compound further had a concentration for half-maximal inhibition (IC50) in data set [1] of 928 nM.

In the case of `COc1ccc(CN2CCN(c3ccc(Br)cc3NC(=O)c3cc4ccccc4o/c3=N\c3ccccc3)CC2)cc1`, in data set [2], the viability at 24 h, 5 µM is 101%. Moreover, in data set [3], the viability at 24 h, 10 µM was 98.3%. Besides, the inhibition in data set [5] came out at 22.9%. Moreover, inhibition in data set [1] was half-maximal at 578 nM (IC50).

For `N=c1oc2ccccc2cc1C(=O)Nc1cc(Br)ccc1N1CCN(Cc2ccccc2)CC1`, the viability at 24 h, 5 µM in data set [2] was determined as 99.7%. Besides, the viability at 24 h, 10 µM in data set [3] was 98.9%. Besides, the inhibition in data set [4] is 26.4%; in data set [5] it was 58.3%. Also, in data set [1], inhibition was half-maximal at 1220 nM (IC50).

`O=C(Nc1cc(Br)ccc1N1CCN(CCN2C(=O)c3ccccc3C2=O)CC1)c1cc2ccccc2o/c1=N\c1ccccc1`: the viability at 24 h, 5 µM in data set [2] was determined as 108%. Further, the viability at 24 h, 10 µM in data set [3] was 96.5%. Further, the results for the inhibition in data set [4] and in data set [5] were 13.6% and 39.4%, respectively. This compound also displayed an IC50 in data set [1] of 98 nM.

Consider `O=C(Nc1cc(Br)ccc1N1CCN(C(=O)c2cccc(Cl)c2)CC1)c1cc2ccccc2o/c1=N\c1ccccc1`, for which the IC50 in data set [1] is greater than 10000 nM.
